Bioassay records (PubChem)
Runt-CBFb FRET: inhibitors of RUNX1 Runt–CBFb binding, primary screen, biochemical, FRET, Cerulean-Runt, Venus-CBFb, uHTS. Runt-related transcription factor 1 (Homo sapiens) + Core-binding factor subunit beta …. Cerulean-Runt/Venus-CBFb FRET ratio 530/480, 1 h. inhibition, % at 20 µM. 220,000 compounds, 0.46% hits;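 active = inhibition over about 50% at 20 µM in the single-dose screen, limit read from the data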
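Assay system: Cerulean-Runt domain / Medium: Tris 50 mM pH 7.5, KCl, K2SO4, 0.01% BSA / Timing: protein complex preformed 1 h, compound exposure 1 h, room temperature, dark / Measured by: FRET, excitation 422 nm, emission at 530 and 480 nm / Evaluation: loss of energy transfer signal / Control set: 5 µM unlabeled CBFb as full-inhibition high control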
Runt-SMMHC FRET: inhibitors of RUNX1 Runt–CBFb-SMMHC binding, primary screen, biochemical, FRET, Cerulean-Runt, Venus-CBFb-SMMHC, uHTS | Runt-related transcription factor 1 (Homo sapiens) + Core-binding factor subunit beta … | Cerulean-Runt/Venus-CBFb-SMMHC FRET ratio 530/480, 1 h | inhibition, % at 20 µM | 220,000 compounds, 0.74% hits | AID 1434, 2008;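 active = mean inhibition across duplicate retests at 20 µM reaching about 50%, limit read from the data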;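 note: inhibitors lower the FRET ratio by blocking Runt binding to CBFb-SMMHC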
EBV gp42 inh: Epstein-Barr virus gp42 inhibitors, primary screen, biochemical, uHTS, fluorescence polarization; Fluorescence polarization binding assay, mP read-out; inhibition, % (tested at 21.74 µM); 220,000 compounds, 0.42% hits; in the data active = inhibition above about 50%
RanGTP-Impb inh: inhibitors of RanGTP-importin-beta interaction, primary screen, biochemical, FRET, CFP-Ran, YFP-importin-beta, homogeneous; Ran GTPase (GTP-bound) - importin-beta complex; cell-free CFP-Ran/YFP-importin-beta FRET ratio; inhibition, % (test concentration not listed); 300,000 compounds, 1.1% hits;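 active = more than half of the replicate wells show a fall in the fluorescence ratio signal beyond about 16%, limit read from the data, passing the limit was not always enough; inconclusive = exactly half of the replicate wells pass the set limit; inactive = fewer than half of replicates pass the limit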
MEX-5 binding: MEX-5 zinc finger RNA-binding disruptors – biochemical, C. elegans, fluorescence polarization, MLPCN library, primary screen. MEX-5/FITC-TCR2 RNA binding; stronger effect = lower value. activity score (negative = inhibition of binding), % at 10 µM. 300,000 compounds, 0.38% hits. AID 1832, 2009;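 active = inhibition past about -25% in most replicates, and total fluorescence under double the plate's negative control median, limit read from the data; inconclusive = replicates evenly split on the limit, or fluorescence at least double controls; inactive = too little inhibition in most replicates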
LANA-H2B inh: blockers of LANA interaction with H2A/H2B – biochemical, FP readout, HTS, primary screen; cell-free LANA-H2A/H2B peptide, fluorescence polarization; inhibition, % (no concentration beside the values); 320,000 compounds, 0.6% hits; AID 2629, 2010; in the data active = inhibition mostly above about 10%, no sharp cut-off; inactive = mostly below about 6.7%
Target sequence (Q9QR71 whole entry, looked up): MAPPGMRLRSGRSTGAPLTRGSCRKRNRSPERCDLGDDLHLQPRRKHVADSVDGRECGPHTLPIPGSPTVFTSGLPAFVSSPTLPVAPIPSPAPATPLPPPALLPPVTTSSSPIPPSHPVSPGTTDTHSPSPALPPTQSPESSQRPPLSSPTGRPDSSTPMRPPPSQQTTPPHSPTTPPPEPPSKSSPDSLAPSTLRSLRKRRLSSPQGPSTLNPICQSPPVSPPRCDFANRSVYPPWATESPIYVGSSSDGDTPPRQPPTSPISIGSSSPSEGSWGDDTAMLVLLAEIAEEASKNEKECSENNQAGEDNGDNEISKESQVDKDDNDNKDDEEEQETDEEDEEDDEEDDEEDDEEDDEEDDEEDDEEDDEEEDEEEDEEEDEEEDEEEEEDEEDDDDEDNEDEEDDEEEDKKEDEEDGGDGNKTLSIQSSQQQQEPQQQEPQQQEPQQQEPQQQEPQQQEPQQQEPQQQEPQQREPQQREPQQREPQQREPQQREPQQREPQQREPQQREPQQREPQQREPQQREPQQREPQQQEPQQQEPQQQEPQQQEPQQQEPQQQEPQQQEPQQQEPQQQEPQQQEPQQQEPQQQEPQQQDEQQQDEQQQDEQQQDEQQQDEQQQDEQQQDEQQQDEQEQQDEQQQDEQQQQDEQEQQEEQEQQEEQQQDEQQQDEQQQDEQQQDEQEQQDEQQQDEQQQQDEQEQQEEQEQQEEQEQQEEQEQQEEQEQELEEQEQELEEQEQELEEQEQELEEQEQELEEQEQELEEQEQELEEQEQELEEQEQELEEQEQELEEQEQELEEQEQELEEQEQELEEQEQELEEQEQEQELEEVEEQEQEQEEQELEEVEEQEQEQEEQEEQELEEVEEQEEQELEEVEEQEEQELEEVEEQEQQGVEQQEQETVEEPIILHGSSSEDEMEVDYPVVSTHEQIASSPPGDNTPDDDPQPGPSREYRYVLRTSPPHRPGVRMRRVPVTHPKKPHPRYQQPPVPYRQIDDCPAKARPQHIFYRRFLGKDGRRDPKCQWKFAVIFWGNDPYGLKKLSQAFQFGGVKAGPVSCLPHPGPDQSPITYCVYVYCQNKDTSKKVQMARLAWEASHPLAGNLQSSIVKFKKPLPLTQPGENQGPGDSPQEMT
Of the large screens only hits and unclear results are named; the others gave an inactive call. Sampled rows, rich in hits. Any-hit rate of the full collection: about 2.4%.

COc1ccc(N=Cc2c(O)n(-c3ccc(C)cc3)c(=O)[nH]c2=O)cc1	Runt-SMMHC FRET 64
CC(C)CCNC(=O)c1c(N)n(Cc2ccc3c(c2)OCO3)c2nc3ccccc3nc12	RanGTP-Impb inh 77 (no result: MEX-5 binding)
CCCCn1c(O)c(/C=N/N2CCOCC2)c(=O)[nH]c1=S	none
CCCCCCn1c(O)c(C=Nc2ccccc2N2CCOCC2)c(=O)[nH]c1=S	MEX-5 binding -31
CN1C(=O)C(=Cc2cn(CC(=O)N3CCCCC3)c3ccccc23)C(=O)N(C)C1=O	MEX-5 binding -36 (no result: Runt-CBFb FRET, Runt-SMMHC FRET, EBV gp42 inh)
CCn1ccnc1CN1CCCC(C(=O)c2cc(F)ccc2OC)C1 (stereo unspecified)	none
Cc1nc2cc([N+](=O)[O-])ccc2c(=O)n1-c1cccc(Br)c1	none (no result: Runt-CBFb FRET, Runt-SMMHC FRET, EBV gp42 inh)
Cc1cccc(C)c1OC(=O)Cc1ccccc1	none
Cn1cnc(CCN)c1	none (no result: Runt-CBFb FRET, Runt-SMMHC FRET, EBV gp42 inh)
CC(C)CNC(=O)c1c(N)n(Cc2ccc3c(c2)OCO3)c2nc3ccccc3nc12	Runt-SMMHC FRET 56
CCOc1ccc(-n2c(CC)nc3ccccc3c2=O)cc1	none
O=c1[nH]c(=O)n(CCc2ccc(F)cc2)c(O)c1C=NCCCn1ccnc1	MEX-5 binding -40
CN1C(=O)C(=Cc2cn(CC(=O)N3CCCC3)c3ccccc23)C(=O)N(C)C1=O	MEX-5 binding inconclusive (no result: Runt-CBFb FRET, Runt-SMMHC FRET, EBV gp42 inh)
CN1/C(=C\C=Nc2ccccc2)C(C)(C)c2ccccc21	none
Cc1ccc(C2(O)CN3CCC2CC3)cc1 (stereo unspecified)	none (no result: Runt-CBFb FRET, Runt-SMMHC FRET, EBV gp42 inh)
Cc1nc2ccccc2c(=O)n1-c1cccc(C(F)(F)F)c1	none (no result: Runt-CBFb FRET, Runt-SMMHC FRET, EBV gp42 inh)
Cn1cc(C(=O)OCC(=O)Nc2ccccc2)c2ccccc21	LANA-H2B inh 90 (no result: Runt-CBFb FRET, Runt-SMMHC FRET, EBV gp42 inh, RanGTP-Impb inh, MEX-5 binding)
Cn1cc(C(=O)OCC(=O)NC2(C#N)CCCC2)c2ccccc21	none (no result: Runt-CBFb FRET, Runt-SMMHC FRET, EBV gp42 inh, RanGTP-Impb inh, MEX-5 binding)
O=C1NC(=O)N(c2ccccc2F)C(=O)/C1=C/c1ccc(Oc2ccc([N+](=O)[O-])cn2)cc1	none
CCN1C(=O)NC(=O)/C(=C\c2cn(CC(=O)N3CCCCC3C)c3ccccc23)C1=O (stereo unspecified)	MEX-5 binding inconclusive, LANA-H2B inh 33 (no result: Runt-CBFb FRET, Runt-SMMHC FRET, EBV gp42 inh)
COCCNC(=O)c1c(N)n(CCC(C)C)c2nc3ccccc3nc12	Runt-SMMHC FRET 59, RanGTP-Impb inh 82
CC1CCCCN1C(=O)c1ccc(N2CC3CC(C2)c2cccc(=O)n2C3)c([N+](=O)[O-])c1 (stereo unspecified)	none
Cc1ccc(-c2nc(CS(=O)CC(=O)N3CCC4(CC3)OCCO4)c(C)o2)cc1 (stereo unspecified)	none
CCN(CC)c1ccc(N=Cc2c(O)n(CCc3ccc(OC)c(OC)c3)c(=O)[nH]c2=O)cc1	EBV gp42 inh 83
CN1/C(=C\C=C2C(=O)NC(=O)NC2=O)C(C)(C)c2ccccc21	MEX-5 binding -86
COc1ccc(CCn2c(O)c(C=Nc3ccc(F)cc3)c(=O)[nH]c2=O)cc1OC	LANA-H2B inh 15
Cn1c(O)c(/C=N/NC(=O)c2ccncc2)c(=O)n(C)c1=S	Runt-SMMHC FRET 81
CCN(CC)CCCN=Cc1c(O)n(CCc2ccc(OC)c(OC)c2)c(=O)[nH]c1=O	none
O=c1[nH]c(=O)n(-c2cccc3ccccc23)c(O)c1/C=N/N1CCCCC1	none
Cn1c(O)c(/C=N/N2CCCCC2)c(=O)[nH]c1=O	none
CCC(=NCC1CCCO1)c1c(O)n(-c2ccccc2C)c(=O)[nH]c1=O (stereo unspecified)	none
CCCCNC(=O)c1c(N)n(CCCOC)c2nc3ccccc3nc12	Runt-SMMHC FRET 54, RanGTP-Impb inh 106
CCN(CC)C(=O)Cn1cc(/C=C2\C(=O)NC(=O)N(c3ccccc3F)C2=O)c2ccccc21	MEX-5 binding -64 (no result: Runt-CBFb FRET, Runt-SMMHC FRET, EBV gp42 inh)
